In ChEMBL document CHEMBL1926592, “Synthesis and in vitro evaluation of fluorinated styryl benzazoles as amyloid-probes” (Bioorg Med Chem, 2011) one finds Kd, Activity and fold change (FC) data, which are given here for nine compounds.

In series [1] the target is Alpha-synuclein (Homo sapiens) (UniProt P37840). Description: Binding affinity to human alpha-synuclein fibril by fluorescence intensity assay.
The nature of series [2]: Binding affinity to human insulin fibril by fluorescence intensity assay. In outline:
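Fibrils grown from human insulin (3 mg/mL, Tris-HCl 50 mM pH 3), E. coli-expressed human α-syn (3 mg/mL, pH 7.4) or Aβ(1–42) (0.5 mg/ml, 1% NH4OH). Fibril level taken as supernatant protein depletion. Fixed fibrils (3.5–11.35) titrated with ligand (DMSO stock diluted into 50 mM Tris-HCl pH 7.4). Plate-reader intensity read at each ligand's maximal excitation/emission wavelengths, dye blanks subtracted. Kd from single-site saturation fit.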

The target of series [3] is T1, Amyloid-beta precursor protein (Homo sapiens, UniProt P05067). Description: Binding affinity to human amyloid beta (1 to 42) monomer by fluorescence intensity assay.
A further series has as its target Insulin (Homo sapiens) (UniProt P01308). Put plainly: Binding affinity to human insulin monomer by fluorescence intensity assay.
Series [4] is filed under the species Homo sapiens. Description: Binding affinity to human […] fibril assessed as increase in intrinsic fluorescence intensity at 2.25 uM relative to equimolar monomeric specie.
The species named for series [5] is Homo sapiens. Description: Binding affinity to human insulin fibril assessed as intrinsic fluorescence intensity.
Series [6] concerns the target T1, Amyloid-beta precursor protein. Description: Binding affinity to human amyloid beta (1 to 42) fibril assessed as increase in intrinsic fluorescence intensity at 2.25 uM relative to equimolar monomeric specie.
Series [7] is filed under the species Homo sapiens. Description: Binding affinity to human […] fibril assessed as intrinsic fluorescence intensity.
The target in series [8] is T1, Amyloid-beta precursor protein. Description: Binding affinity to human amyloid beta (1 to 42) fibril assessed as intrinsic fluorescence intensity.
The target of another series is Albumin (Bos taurus, UniProt P02769). Put plainly: Binding affinity to bovine serum albumin by fluorescence intensity assay. In kind it is ADME. As to conditions: cattle, isolated protein. In outline:
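BSA titrated with increasing ligand concentrations in 50 mM Tris-HCl pH 7.4, in the same way as the fibril assays. Intrinsic fluorescence intensity was read on a plate reader with dye-blank background subtracted. Kd came from a single-site saturation curve fit.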

The species entered for series [9] is Homo sapiens. Description: Binding affinity to human insulin fibril assessed as increase in intrinsic fluorescence intensity at 2.25 uM relative to equimolar monomeric specie.
Series [10] has as its target Alpha-synuclein (Homo sapiens) (UniProt P37840). Put plainly: Binding affinity to human alpha-synuclein monomer expressed in Escherichia coli BL21 by fluorescence intensity assay.
Series [11] concerns the target T1, Amyloid-beta precursor protein. Put plainly: Binding affinity to human amyloid beta (1 to 42) fibril by fluorescence intensity assay. In outline: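 Fibrils grown from human insulin (3 mg/mL, Tris-HCl 50 mM pH 3), E. coli-expressed human α-syn (3 mg/mL, pH 7.4) or Aβ(1–42) (0.5 mg/ml, 1% NH4OH). Fibril level taken as supernatant protein depletion. Plate-reader intensity read at each ligand's maximal excitation/emission wavelengths, dye blanks subtracted. Kd from single-site saturation fit.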

The source made the active and inactive calls. No cut-off for these calls is given here.

Sequence of Insulin (Homo sapiens) (P01308 whole entry): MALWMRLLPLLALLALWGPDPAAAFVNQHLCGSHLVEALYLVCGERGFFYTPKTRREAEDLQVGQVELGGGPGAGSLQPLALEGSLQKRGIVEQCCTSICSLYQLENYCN
T1 sequence (P05067 whole entry): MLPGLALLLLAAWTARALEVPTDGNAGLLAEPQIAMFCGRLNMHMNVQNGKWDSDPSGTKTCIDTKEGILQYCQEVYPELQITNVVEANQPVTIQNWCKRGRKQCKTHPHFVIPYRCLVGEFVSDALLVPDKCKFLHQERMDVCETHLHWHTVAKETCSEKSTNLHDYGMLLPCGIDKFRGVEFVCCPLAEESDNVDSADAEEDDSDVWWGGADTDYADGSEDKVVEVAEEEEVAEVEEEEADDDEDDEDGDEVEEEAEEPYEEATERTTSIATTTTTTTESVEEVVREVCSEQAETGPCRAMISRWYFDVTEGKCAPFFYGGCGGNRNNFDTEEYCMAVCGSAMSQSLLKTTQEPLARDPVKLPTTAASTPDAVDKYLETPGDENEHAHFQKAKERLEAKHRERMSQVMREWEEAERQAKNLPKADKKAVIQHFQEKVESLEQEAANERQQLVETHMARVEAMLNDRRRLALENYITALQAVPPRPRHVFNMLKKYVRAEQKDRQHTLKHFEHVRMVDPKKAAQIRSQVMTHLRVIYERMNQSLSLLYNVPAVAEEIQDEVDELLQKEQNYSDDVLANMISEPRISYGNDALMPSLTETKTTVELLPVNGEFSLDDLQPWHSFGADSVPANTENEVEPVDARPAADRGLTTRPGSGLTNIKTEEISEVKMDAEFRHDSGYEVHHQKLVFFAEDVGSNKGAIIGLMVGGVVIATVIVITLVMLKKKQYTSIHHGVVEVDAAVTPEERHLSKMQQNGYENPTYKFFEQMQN
Sequence of Albumin (P02769 whole entry): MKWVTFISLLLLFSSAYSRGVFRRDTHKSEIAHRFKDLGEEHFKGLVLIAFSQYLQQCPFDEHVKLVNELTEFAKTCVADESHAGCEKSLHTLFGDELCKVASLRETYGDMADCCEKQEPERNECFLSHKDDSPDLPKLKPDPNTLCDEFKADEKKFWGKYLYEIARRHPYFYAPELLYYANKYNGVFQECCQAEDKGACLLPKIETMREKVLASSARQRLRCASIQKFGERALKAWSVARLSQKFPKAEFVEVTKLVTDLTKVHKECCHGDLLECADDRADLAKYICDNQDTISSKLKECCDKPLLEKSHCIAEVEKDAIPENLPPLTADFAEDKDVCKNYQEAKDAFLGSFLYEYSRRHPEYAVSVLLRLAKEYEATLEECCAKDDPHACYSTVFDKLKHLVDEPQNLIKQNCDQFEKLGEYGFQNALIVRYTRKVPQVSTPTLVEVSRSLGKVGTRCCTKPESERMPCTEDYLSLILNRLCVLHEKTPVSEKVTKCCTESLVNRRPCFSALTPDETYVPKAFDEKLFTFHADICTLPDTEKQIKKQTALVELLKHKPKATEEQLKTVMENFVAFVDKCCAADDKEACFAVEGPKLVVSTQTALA

With `CN(CCF)c1ccc(/C=C\c2nc3ccccc3o2)cc1`, the Kd in series [1] was 7.43 µM⁻¹; in series [2], 3.24 µM⁻¹; in [11], 5.99 µM⁻¹. Moreover, the outcome (in series [3]; at Insulin (Homo sapiens); in series [10]) was inactive. For the same compound, the results for the fold change (FC) (in the series listed under Homo sapiens [4]; in series [6]; in the series filed under Homo sapiens [9]) were 1.63, 1.28 and 1.6, respectively. Also, the outcome (in the series filed under Homo sapiens [5]; in the series listed under Homo sapiens [7]; in series [8]) was Active. Besides, the Activity result on Albumin is recorded as “Not Active”.

As for `CN(CCF)c1ccc(/C=C/c2nc3ccccc3n2C)cc1`, the Kd in [1] turned out to be 1.81 µM⁻¹; in series [2], 1.22 µM⁻¹; in series [11] it was 5.19 µM⁻¹. Further, the outcome (in [3]; on Insulin (Homo sapiens); in series [10]) was inactive. The fold change (FC) amounted to 2.23 in the series filed under Homo sapiens [4], 5.17 in series [6] and 3.63 in the series filed under Homo sapiens [9]. Moreover, the result (in the series filed under Homo sapiens [5]; in the series filed under Homo sapiens [7]; in series [8]) was Active. In addition, the Activity result on Albumin is listed as “Not Active”.

As for `CN(CCF)c1ccc(/C=C\c2nc3ccccc3n2C)cc1`, the Kd in series [1] stood at 1.85 µM⁻¹; in series [2], 3.86 µM⁻¹; in [11], 3.52 µM⁻¹. Also, the result (in series [3]; at Insulin (Homo sapiens); in [10]) was inactive. Moreover, the fold change (FC) in the series listed under Homo sapiens [4] is 2.84; in [6] it was 5.9; in the series filed under Homo sapiens [9] it was 2.84. For the same compound, the outcome (in the series listed under Homo sapiens [5]; in the series listed under Homo sapiens [7]; in [8]) was Active. Moreover, the Activity entry at Albumin is given as “Not Active”.

In the case of `CN(CCF)c1ccc(/C=C/c2nc3ccccc3o2)cc1`, the Kd is 3.24 µM⁻¹ in [1], 2.28 µM⁻¹ in series [2] and 4.48 µM⁻¹ in series [11]. For the same compound, the outcome (in series [3]; at Insulin (Homo sapiens); in series [10]) was inactive. Moreover, the fold change (FC) stood at 1.98 in the series filed under Homo sapiens [4], 2.69 in series [6] and 1.98 in the series listed under Homo sapiens [9]. In addition, the result (in the series filed under Homo sapiens [5]; in the series listed under Homo sapiens [7]; in series [8]) was Active. For the same compound, the Activity entry at Albumin is on record as “Not Active”.

On to `CN(CCF)c1ccc(/C=C/c2nc3ccccc3[nH]2)cc1`, for which the Kd in series [1] was 3.31 µM⁻¹; in [2], 1.54 µM⁻¹; in series [11], 3.63 µM⁻¹. The outcome (in series [3]; at Insulin (Homo sapiens); in series [10]) was inactive. The fold change (FC) was 4.5 in the series listed under Homo sapiens [4], 2.71 in [6] and 2.49 in the series filed under Homo sapiens [9]. Besides, the result (in the series filed under Homo sapiens [5]; in the series filed under Homo sapiens [7]; in series [8]) was Active. Also, the Activity entry at Albumin is “Not Active”.

Turning to `CN(CCF)c1ccc(/C=C\c2nc3ccccc3[nH]2)cc1`, the result (in series [3]; on Insulin (Homo sapiens); in series [10]) was inactive. The result (in the series filed under Homo sapiens [5]; in the series filed under Homo sapiens [7]; in [8]) was Active. In addition, the Activity result on Albumin was “Not Active”.

For `CN(CCF)c1ccc(/C=C/c2nc3ccccc3s2)cc1`, the Kd in series [1] is 1.38 µM⁻¹; in [2] it was 1.79 µM⁻¹; in [11] it was 10.67 µM⁻¹. Further, the result (in series [3]; on Insulin (Homo sapiens); in [10]) was inactive. The fold change (FC) in the series listed under Homo sapiens [4] amounted to 4.48; in series [6] it was 7.41; in the series listed under Homo sapiens [9], 3.3. The outcome (in the series listed under Homo sapiens [5]; in the series filed under Homo sapiens [7]; in series [8]) was Active. Further, the Activity result at Albumin was “Not Active”.

`Cc1ccc2c(c1)sc(-c1ccc(N(C)C)cc1)[n+]2C.[Cl-]` [THIOFLAVIN T] registered a Kd in series [2] of 2.54 µM⁻¹.

On to `CN(CCF)c1ccc(/C=C\c2nc3ccccc3s2)cc1`, for which the results for the Kd in series [1], in series [2] and in [11] were 7.35 µM⁻¹, 8.59 µM⁻¹ and 23.96 µM⁻¹, respectively. The outcome (in series [3]; on Insulin (Homo sapiens); in [10]) was inactive. The fold change (FC) was 9.48 in the series filed under Homo sapiens [4], 11.3 in [6] and 2.98 in the series filed under Homo sapiens [9]. In addition, the result (in the series filed under Homo sapiens [5]; in the series filed under Homo sapiens [7]; in series [8]) was Active. Moreover, the Activity result at Albumin is reported as “Not Active”.
